Test results from PubChem BioAssay.
Results filed as inconclusive are left out.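 Rule for the calls, unless noted: active = growth inhibition above 25% in both replicates, a cutoff set 3 SD above the mean; inconclusive = above 25% in only one replicate; inactive = the rest.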

Columns and labels:
[1] = S. cerevisiae growth inhibition in permissive medium (OD615), pilot counter-assay for S. cerevisiae lifespan shortening project, permissive growth control (AID 705); settings: OD615, 24 h, at 10 µM, active compounds read high
Procedure, shortened: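 System: Engineered DeaD yeast | Buffer or medium: SC raffinose/galactose permissive medium | Doses: 10 µM single dose, 0.25% DMSO | Times: 24 h exposure, 30 °C | Measured by: OD615 turbidity read | Read-out: Yeast growth inhibition indicated by reduced 24 h OD615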

[2] = S. cerevisiae growth inhibition in restrictive medium, OD615, pilot screen, restrictive growth control, yeast lifespan reduction project (AID 706;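 active = growth inhibition above a set limit, 3 SD over mean compound inhibition, in both replicates, cut at about 43% in these data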;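 note: modified DeaD lifespan yeast strain shifted to restrictive glucose medium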); settings: OD615, 48 h, at 10 µM, active compounds read high
Procedure, shortened: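 Assay system: engineered S. cerevisiae DeaD strain; Buffer or medium: CSMM-D glucose medium; Dosing: 10 µM compound, 0.25% DMSO; Times: cell pre-growth 4 h, compound exposure 48 h, 30 °C; Detection: absorbance (optical density) measured at 615 nm.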

[3] = doxorubicin toxicity protection in MRP-1 cells – H69AR cells, CellTiter-Glo, duplicate, MRP-1 activator project, pilot screen (AID 807;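 active = viability increase at or above a cutoff of the median across tested compounds plus 3 SD, cut at about 8.5% in these data, passing the limit was not always enough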;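 note: compound pretreatment 18-22 h then 72 h combined with doxorubicin; 0% = doxorubicin alone and 100% = vehicle without doxorubicin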); settings: H69AR viability with doxorubicin, CellTiter-Glo luminescence; at 10 µM; active compounds read high
[4] = viability of HCT116 without oncogenic beta-catenin – human colon tumor cells, pilot screen (AID 823;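 active = cell viability at or below a set limit in both duplicate runs, the limit being the all-compound median minus 4 SD, cut at about 23% in these data, passing the limit was not always enough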;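 note: 0% = wells killed by 20 µM Hyamine and 100% = untreated DMSO cell wells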); settings: HCT116 beta-catenin knockout viability, CellTiter-Glo, 60 h; at 10 µM; active compounds read low
[5] = viability of PTEN-null HCT116 cells – cell-based, HCT116 clonal line, CellTiter-Glo, pilot screen (AID 824;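 active = viability at or below 27.92% in each of two runs, the all-compound median minus 4 SD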;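 note: 0% = 20 µM Hyamine control and 100% = vehicle cell control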); settings: HCT116 PTEN-deleted viability, 60 h, at 10 µM, active compounds read low
[6] = RAM pathway blockade in budding yeast – dse1pr::URA3 reporter, 5-FOA selection, pilot screen (AID 869;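 active = inhibition over a set limit, the all-compound mean plus 3 SD, in both replicate runs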;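 note: 0% = DMSO wells with no growth and 100% = 10 µM 1-NA-PP1 with full growth; RAM network block rescues cells from 5-FOA so hits raise OD615 growth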); settings: S. cerevisiae dse1pr::URA3 5-FOA growth, OD615, 2 d; at 10 µM; active compounds read high; strain carries analog-sensitive mutant Cbk1 kinase

Oc1ccccc1C(=S)N1CCCCC1
inactive: growth inhibition [1] 8.11% | growth inhibition [2] 23.6% | viability increase [3] -2.83% | viability [4] 94.7% | viability [5] 89.8% | inhibition [6] 2.25%

COc1ccc(OC)c(NC(=O)C2CCC(CNc3c(N4CCC(C)CC4)c(=O)c3=O)CC2)c1 (stereo unspecified)
inactive: growth inhibition [1] -5.59% | growth inhibition [2] -11.5% | viability increase [3] -4.93% | viability [4] 70.8% | viability [5] 70.1% | inhibition [6] 0.96%

CC1CCN(c2nc(-c3ccccc3)cc(C(F)(F)F)n2)CC1
inactive: growth inhibition [1] -10.7% | growth inhibition [2] -11% | viability increase [3] -1.76% | viability [4] 88.1% | viability [5] 90.6% | inhibition [6] 2.21%

COc1ccc(OC)c(NC(=O)C2COc3ccccc3O2)c1 (stereo unspecified)
inactive: growth inhibition [1] -10.5% | growth inhibition [2] -6.21% | viability increase [3] -2.23% | viability [4] 82.7% | viability [5] 80.3% | inhibition [6] 0.25%

COc1ccc(N2CCN(C(=O)CCS(=O)(=O)c3cccc4nsnc34)CC2)cc1
inactive: growth inhibition [1] -9.09% | growth inhibition [2] -6.57% | viability increase [3] -2.63% | viability [4] 95.7% | viability [5] 96.9% | inhibition [6] 0.895%

COCCNc1oc(-c2ccccc2Cl)nc1C#N
inactive: growth inhibition [1] -7.99% | growth inhibition [2] -2.94% | viability increase [3] -0.81% | viability [4] 111% | viability [5] 89.3% | inhibition [6] 1.51%

c1ccc(CNc2ncnc3nc[nH]c23)nc1
inactive: growth inhibition [1] -12.5% | growth inhibition [2] -1.55% | viability increase [3] -1.52% | viability [4] 102% | viability [5] 96.3% | inhibition [6] 1.71%

O=c1c2ccccc2nc(N2CCN(c3ccccc3)CC2)n1Cc1ccccc1
inactive: growth inhibition [1] -18.7% | growth inhibition [2] -8.96% | viability increase [3] -6.05% | viability [4] 66.3% | viability [5] 72.8% | inhibition [6] 1.27%

COc1ccc(-c2cc(CCCC(=O)NCc3ccccn3)no2)cc1
inactive: growth inhibition [1] -5.78% | growth inhibition [2] 8.54% | viability increase [3] -1.34% | viability [4] 98.8% | viability [5] 97.8% | inhibition [6] 1.08%

CCOc1ccccc1NC1c2ccccc2C(=O)N1c1ccc(C)cn1 (stereo unspecified)
inactive: growth inhibition [1] -14.3% | growth inhibition [2] 3.06% | viability increase [3] -1.37% | viability [4] 88.2% | viability [5] 88% | inhibition [6] 0.395%

Cc1noc(/C=C/N(C)C)c1S(=O)(=O)N1CCCC(C(=O)NCc2ccc(F)cc2)C1 (stereo unspecified)
inactive: growth inhibition [1] -4.61% | growth inhibition [2] -8.86% | viability [4] 90.1% | viability [5] 85.8%

CCNC(=O)CCn1nc(-c2ccc(Cl)cc2)c2ccccc2c1=O
inactive: growth inhibition [1] -10.9% | growth inhibition [2] -10.1% | viability increase [3] -5.74% | viability [4] 49.5% | inhibition [6] 0.575%

O=C(NCc1ccc2c(c1)OCO2)c1nnc(Cc2ccc(F)cc2)o1
inactive: growth inhibition [1] -1.76% | growth inhibition [2] 9.91% | viability increase [3] 0.87% | viability [4] 105% | viability [5] 97.1% | inhibition [6] 3.56%

COc1ccc(Nc2nc(N)nc(CN3CCC(Cc4ccccc4)CC3)n2)cc1
inactive: growth inhibition [1] 6.83% | growth inhibition [2] -0.085% | viability increase [3] -6.58% | viability [5] 35.8% | inhibition [6] 0.1%

N#CC1=C2SCN(c3ccccc3)CN2C(=O)CC1c1ccccc1Cl (stereo unspecified)
inactive: growth inhibition [1] 6.17% | viability increase [3] -5.58% | viability [4] 97.2% | viability [5] 82.5% | inhibition [6] 2.58%

COc1ccc(N(CC(=O)NCCSc2ccccn2)S(C)(=O)=O)cc1Cl
inactive: growth inhibition [1] -5.09% | growth inhibition [2] -6.72% | viability increase [3] -3.81% | viability [5] 97.3% | inhibition [6] 1.44%

CCCCCCC1C(C#N)=C(N)OC2=C1C(=O)CC(C)(C)C2 (stereo unspecified)
inactive: growth inhibition [1] -34.7% | growth inhibition [2] -40.1% | viability increase [3] -2.49% | viability [4] 102% | viability [5] 96.7% | inhibition [6] 0.505%

CCN1CCN(CC(=O)Nc2cccc(C)c2)C(=O)C1=O
inactive: growth inhibition [1] -9.91% | growth inhibition [2] -0.21% | viability increase [3] -1.01% | viability [4] 99.6% | viability [5] 95.6% | inhibition [6] 1.27%

CC(C)n1c(C(=O)OCC(=O)NCc2ccc3c(c2)OCO3)cc2sccc21
inactive: growth inhibition [1] -10.2% | growth inhibition [2] -12.8% | viability increase [3] -6.26% | viability [4] 53.4% | inhibition [6] 2.71%

Cc1cccc(N2CCN(C(=O)c3cc4c(=O)n(C)c5ccccc5c4n3C)CC2C)c1 (stereo unspecified)
inactive: growth inhibition [1] -3.86% | growth inhibition [2] 3.15% | viability increase [3] -4.81% | inhibition [6] 1.81%

COc1cc(C2CC(=O)c3c([nH]c(C(=O)OCCOC(C)C)c3C)C2)cc(OC)c1OC (stereo unspecified)
inactive: growth inhibition [1] -15.2% | growth inhibition [2] -28.2% | viability increase [3] -2.78% | viability [5] 42.7% | inhibition [6] 1.85%
